This is an account of results in ChEMBL document CHEMBL2029267, “Rapid assembly of a library of lipophilic iminosugars via the thiol-ene reaction yields promising pharmacological chaperones for the treatment of Gaucher disease” (J Med Chem, 2012).

A short description of data set [1]: Cytotoxicity against gaucher patient fibroblast assessed as decrease in cell viability at 100 uM after 5 days by alamar blue assay. The format is cell-based. The conditions noted are these: human, 120 h. The procedure, abridged:
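Viability of GD patient fibroblasts grown with compound at 10, 33 and 100 μM was read by a resazurin-based spectrophotometric assay.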

Data set [2] deals with T1, Lysosomal acid glucosylceramidase (Homo sapiens), P04062 [N409S].
T1 sequence (whole entry): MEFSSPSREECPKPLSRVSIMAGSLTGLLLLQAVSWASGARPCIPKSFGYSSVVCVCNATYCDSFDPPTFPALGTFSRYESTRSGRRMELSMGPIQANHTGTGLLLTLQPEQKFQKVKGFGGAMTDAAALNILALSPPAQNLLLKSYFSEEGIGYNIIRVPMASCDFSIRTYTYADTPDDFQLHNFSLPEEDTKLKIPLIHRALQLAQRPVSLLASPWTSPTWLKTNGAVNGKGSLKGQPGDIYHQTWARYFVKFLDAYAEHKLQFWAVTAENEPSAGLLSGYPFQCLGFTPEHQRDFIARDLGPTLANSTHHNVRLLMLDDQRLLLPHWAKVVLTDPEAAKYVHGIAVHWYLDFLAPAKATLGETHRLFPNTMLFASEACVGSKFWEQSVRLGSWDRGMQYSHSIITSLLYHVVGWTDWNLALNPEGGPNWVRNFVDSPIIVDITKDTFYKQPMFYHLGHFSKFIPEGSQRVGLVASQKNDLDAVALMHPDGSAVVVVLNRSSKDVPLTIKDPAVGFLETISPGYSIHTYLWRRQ
As to the kind of experiment: Activation of intracellular glucocerebrosidase p.N370S mutant in gaucher patient fibroblast using 4-methylumbelliferyl beta-D-glucopyranoside as substrate assessed as concentration at which 50% of maximum increase in activity.

In data set [3] the target is Lysosomal alpha-glucosidase (Homo sapiens) (UniProt P10253). The experiment in a line: Inhibition of human lysosomal alpha-glucosidase using 4-methylumbelliferyl alpha-D-glucopyranoside as substrate at 200 uM by fluorimetric analysis. The procedure, abridged: (§1)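 Enzyme source was a lysosomal-enzyme-enriched ConA-bound human placental fraction, run in 100 mM citrate–phosphate pH 4.5 with 0.025% human serum albumin at 37 °C. Compound was tested at 200 μM in triplicate. An equal volume of 4-MU substrate was added: α-Glc 3.0 mM (α-glucosidase), α-Gal 1.0 mM (α-galactosidase), β-Gal 0.5 mM (β-galactosidase). Reactions were stopped with 4-fold excess 100 mM aminomethylpropanol and fluorescence read at 365/460 nm.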

Data set [4] concerns the target T2, Lysosomal acid glucosylceramidase (Homo sapiens, UniProt P04062).
T2 sequence (P04062 whole entry): T1 sequence (whole entry) with S409N
As to the kind of experiment: Competitive inhibition of wild type human glucocerebrosidase using 4-methylumbelliferyl beta-D-glucopyranoside as substrate after 15 mins by Dixon and Line-Weaver Burk plot analysis […].

Data set [5] deals with T3, Lysosomal acid glucosylceramidase (Homo sapiens) (UniProt P04062).
T3 sequence (whole entry): T1 sequence (whole entry) with S409N
The experiment in a line: Thermal denaturation of human glucocerebrosidase by differential scanning fluorimetry assessed as change in melting temperature at 100 uM and pH 7. Background: DSF heats the sample and reads unfolding from a dye or from intrinsic fluorescence.

In data set [6] the test system is T1, Lysosomal acid glucosylceramidase (Homo sapiens), P04062 [N409S]. The experiment in a line: Activation of intracellular glucocerebrosidase p.N370S mutant in gaucher patient fibroblast using 4-methylumbelliferyl beta-D-glucopyranoside as substrate relative to control.
The species named for data set [7] is Homo sapiens. As to the kind of experiment: Activation of intracellular glucocerebrosidase p.L444P mutant in gaucher patient fibroblast using 4-methylumbelliferyl beta-D-glucopyranoside as substrate relative to control.
Data set [8] addresses T4, Beta-galactosidase (Homo sapiens) (UniProt P16278).
T4 sequence (whole entry): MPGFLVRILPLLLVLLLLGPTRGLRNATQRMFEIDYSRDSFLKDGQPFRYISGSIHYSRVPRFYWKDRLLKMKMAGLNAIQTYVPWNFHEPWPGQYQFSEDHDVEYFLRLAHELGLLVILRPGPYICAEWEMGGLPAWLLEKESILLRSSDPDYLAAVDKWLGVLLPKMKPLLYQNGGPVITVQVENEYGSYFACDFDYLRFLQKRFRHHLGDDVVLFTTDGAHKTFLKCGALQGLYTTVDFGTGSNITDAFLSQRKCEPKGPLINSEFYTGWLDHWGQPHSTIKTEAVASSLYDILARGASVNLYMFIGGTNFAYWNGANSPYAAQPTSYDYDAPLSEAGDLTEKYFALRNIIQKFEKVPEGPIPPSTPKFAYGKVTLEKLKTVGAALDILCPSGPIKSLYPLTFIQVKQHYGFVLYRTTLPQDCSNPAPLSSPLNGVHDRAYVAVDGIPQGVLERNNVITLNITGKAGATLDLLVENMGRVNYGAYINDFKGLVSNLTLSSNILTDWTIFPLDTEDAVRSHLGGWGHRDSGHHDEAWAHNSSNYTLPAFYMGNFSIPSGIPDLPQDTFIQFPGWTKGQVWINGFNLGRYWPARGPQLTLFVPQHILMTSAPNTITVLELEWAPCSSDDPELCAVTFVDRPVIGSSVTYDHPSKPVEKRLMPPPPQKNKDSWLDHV
As to the kind of experiment: Inhibition of human lysosomal beta-galactosidase using 4-methylumbelliferyl beta-Dgalactopyranoside as substrate at 200 uM by fluorimetric analysis. The essentials: as §1

For data set [9], the species on record is Homo sapiens. As to the kind of experiment: Inhibition of human lysosomal alpha-galactosidase using 4-methylumbelliferyl alpha-D-galactopyranoside as substrate at 200 uM by fluorimetric analysis. The procedure, abridged: as §1
The species entered for data set [10] is Homo sapiens. As to the kind of experiment: Activation of intracellular glucocerebrosidase p.L444P mutant in gaucher patient fibroblast using 4-methylumbelliferyl beta-D-glucopyranoside as substrate assessed as concentration at which 50% of maximum increase in activity.

Molecules are shown by their SMILES. Substitutions are numbered along the chain they refer to. Calls of active or inactive are those of the source. No cut-off for these calls is given here.

In general, Ki refers to the dissociation constant of the complex between target and ligand, obtained from inhibition or displacement. A high value points to weaker binding. Regarding `CCCCCCSCC[C@H]1NC[C@@H](O)[C@H](O)[C@H]1O.Cl`, the values for the Activity entry (in [1]; in data set [2]; in the data set filed under Homo sapiens [10]) were “Toxic”, 2.7 nM and 0.6 nM, respectively. In addition, the inhibition entry (in [3]; in data set [8]; in the data set listed under Homo sapiens [9]) was “inactive” each time. Moreover, in data set [4], affinity was put at a Ki of 1.8 nM. Moreover, in data set [5], the deltaTm was 15 K. Also, the fold change (FC) is 2.1 in [6] and 1.3 in the data set listed under Homo sapiens [7].
